Results taken from ChEMBL document CHEMBL1146656, “The monoethyl ester of meconic acid is an active site inhibitor of HCV NS5B RNA-dependent RNA polymerase” (Bioorg Med Chem Lett, 2004).

Assays:
[1] = molecular target: T1, RNA-directed RNA polymerase (Hepacivirus hominis, UniProt O39930); assay: Inhibitory potency against NS5B HCV polymerase
Summary of the method: (§1)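 NS5BΔC55 (C-terminal 55-residue truncation) expressed in E. coli and purified to homogeneity, used at 5 nM in 20 mM Tris/HCl pH 7.5, 0.05% Triton X-100, 2% glycerol, 50 mM NaCl, 1 mM DTT, 5 mM MgCl2. Enzyme preincubated 20 min at 23 °C with poly(rA)/oligo(rU) (20 µg/mL final). Started with 10 µM 3H-UTP, 30 min at 23 °C. Acid-insoluble radioactivity counted. IC50 from three-parameter logistic fit; mean of 2–4 experiments.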

[2] = tested on: Hepatitis C virus; assay: Tested for inhibition of HCV RNA replication in a cell-basedassay; No significant inhibition; assay type: functional, organism-based, Hepacivirus hominis
[3] = molecular target: T1, RNA-directed RNA polymerase; assay: Inhibitory potency of compound in presence of Mg2+ ion against NS5B HCV polymerase
Summary of the method: as §1, with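 “NS5B with C-terminal” for “NS5BΔC55 (C-terminal”, “truncation (ΔC55),” for “truncation)”, “purified;” for “purified to homogeneity, used at”, “nM enzyme” for “nM”, “measured;” for “counted.”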

[4] = molecular target: T1, RNA-directed RNA polymerase; assay: Inhibitory potency of compound in presence of Mn2+ ion against NS5B HCV polymerase
[5] = molecular target: T1, RNA-directed RNA polymerase; assay: Ability of compound to displace [3H]-DKA from NS5B HCV polymerase by 50%

T1 sequence (O39930 whole entry, the tested form may be a part): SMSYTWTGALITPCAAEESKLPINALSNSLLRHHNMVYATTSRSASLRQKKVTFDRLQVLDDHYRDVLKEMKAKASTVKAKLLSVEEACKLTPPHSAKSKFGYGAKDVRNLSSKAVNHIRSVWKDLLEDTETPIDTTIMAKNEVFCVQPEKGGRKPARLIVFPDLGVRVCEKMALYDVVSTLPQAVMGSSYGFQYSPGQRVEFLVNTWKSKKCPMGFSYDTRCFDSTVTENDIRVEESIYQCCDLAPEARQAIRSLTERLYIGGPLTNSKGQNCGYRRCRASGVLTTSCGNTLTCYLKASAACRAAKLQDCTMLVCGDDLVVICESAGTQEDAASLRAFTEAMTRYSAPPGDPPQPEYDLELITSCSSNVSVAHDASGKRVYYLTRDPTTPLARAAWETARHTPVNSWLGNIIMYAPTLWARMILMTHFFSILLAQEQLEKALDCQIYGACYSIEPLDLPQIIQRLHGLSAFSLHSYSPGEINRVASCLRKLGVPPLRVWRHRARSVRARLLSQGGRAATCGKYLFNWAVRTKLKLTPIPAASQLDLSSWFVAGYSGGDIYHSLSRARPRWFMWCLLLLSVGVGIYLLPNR

Row | EC50 [2] | IC50 [3] | IC50 [4] | DC50 [5] | Compound | IC50 [1]
1 | > 50 µM |  |  |  | O=C(O)c1occc(=O)c1O | 51 µM
2 | > 50 µM | 2.25 µM | 165 nM | 1200 nM | CCOC(=O)c1cc(=O)c(O)c(C(=O)O)o1 | 2.25 µM
3 | > 50 µM |  |  | 300 nM | O=C(O)C(=O)/C=C(\O)c1ccccc1 | 
4 | > 50 µM |  |  |  | CCNC(=O)c1cc(=O)c(O)c(C(=O)O)o1 | 24 µM
5 | > 50 µM | 16.2 µM | 800 nM |  | CCOCc1cc(=O)c(O)c(C(=O)O)o1 | 16.2 µM
6 | > 50 µM |  |  |  | CC(C)(C)OC(=O)c1cc(=O)c(O)c(C(=O)O)o1 | 36 µM
7 | > 50 µM | 23 µM | 1900 nM |  | O=C(O)c1oc2ccccc2c(=O)c1O | 

Row | Compound | EC50 [2] | IC50 [3] | IC50 [4] | DC50 [5] | IC50 [1]
8 | CCN(CC)C(=O)c1cc(=O)c(O)c(C(=O)O)o1 | > 50 µM |  |  |  | > 100 µM
9 | O=C(O)c1cc(=O)c(O)c(C(=O)O)o1 | 50 µM | > 100 µM | 18000 nM |  | > 100 µM
10 | COC(=O)c1oc(C(=O)O)cc(=O)c1O | > 50 µM |  |  |  | > 100 µM
11 | O=C(O)c1oc(COCc2ccccc2)cc(=O)c1O | > 50 µM |  |  |  | > 100 µM
12 | CCOC(=O)c1cc(=O)c(O)c(C(=O)OCC)o1 | > 50 µM | > 100 µM | 4000 nM |  | > 100 µM
13 | CCOC(=O)c1cc(=O)c(O)co1 | > 50 µM |  |  |  | > 100 µM
